Assay results as given in publication PMC3774010 (Cancer research, 2013).

Legend:
[1] = tested on: A549 cells; test: SRB cell growth assay, A549; assay type: cell-based, human; conditions: A549, 72 h
Procedure, shortened: (§1)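 Cells seeded at 6×10^3–8×10^3 per well, grown overnight, then exposed 72 h to test compound (0, 0.5, 1, 2, 5, 10, 30 µM). Surviving fraction measured by sulforhodamine B protein staining; IC50 calculated from the dose series. Data given as mean ± S.D.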

[2] = tested on: H1299 cells; test: SRB cell growth assay, H1299; assay type: cell-based, human
Procedure, shortened: as §1

[3] = tested on: H157 cells; test: SRB cell growth assay, H157; assay type: cell-based, human
Procedure, shortened: as §1

[4] = tested on: normal human bronchial epithelial cells (BEAS-2B); test: Cytotoxicity in lung cancer cells versus normal bronchial epithelial cells; assay type: cell-based
Procedure, shortened: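 Cells were seeded at 6×10^3–8×10^3 per well, grown overnight, then treated 72 h. Surviving fraction read by sulforhodamine B protein-stain assay. BEAS-2B and A549 were kept in DMEM/F-12 with 10% FBS, and H1299 in RPMI 1640 with 5% FBS plus 5% bovine serum. Lung cancer lines received 0, 0.5, 1, 2, 5, 10 or 30µM.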

[5] = target: T1, Bfl-1/A1 (Homo sapiens, UniProt Q16548); test: Competition fluorescence polarization assay with Bak BH3 peptide, Bfl-1/A1; assay type: binding; conditions: 0.1~500nM
T1 sequence (Q16548 1-175): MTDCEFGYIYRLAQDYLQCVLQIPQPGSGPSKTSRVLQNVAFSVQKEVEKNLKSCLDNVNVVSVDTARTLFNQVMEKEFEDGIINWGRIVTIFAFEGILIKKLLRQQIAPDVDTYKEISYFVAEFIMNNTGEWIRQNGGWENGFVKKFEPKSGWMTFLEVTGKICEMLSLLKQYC

[6] = tested on: H1299 lung cancer xenografts; test: H1299 lung cancer xenografts in nude mice; assay type: in vivo; conditions: for anti-tumor efficacy compared with ABT-737: 30mg/kg/d i.p. for 14 days
[7] = target: T2, Bcl-w (Homo sapiens, UniProt Q92843); test: Competition fluorescence polarization assay with Bak BH3 peptide, Bcl-w; assay type: binding; conditions: 0.1~500nM
T2 sequence (Q92843 1-193): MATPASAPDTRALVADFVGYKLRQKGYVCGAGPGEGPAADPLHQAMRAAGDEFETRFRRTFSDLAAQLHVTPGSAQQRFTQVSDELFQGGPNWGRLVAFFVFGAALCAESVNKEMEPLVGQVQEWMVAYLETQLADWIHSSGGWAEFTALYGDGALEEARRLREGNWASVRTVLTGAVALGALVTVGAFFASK

[8] = target: human Bcl-XL protein (Homo sapiens, UniProt Q07817); test: Competition fluorescence polarization assay with Bak BH3 peptide, Bcl-XL; assay type: binding; conditions: purified Bcl-XL 6nM, Bak BH3 peptide 3nM
[9] = target: Mcl-1 (Homo sapiens, UniProt Q07820); test: Competition fluorescence polarization assay with Bak BH3 peptide, Mcl-1; assay type: binding; conditions: 0.1~500nM
[10] = target: Bcl2 (Homo sapiens, UniProt P10415); test: Competition fluorescence polarization assay with Bak BH3 peptide, Bcl2; assay type: binding; conditions: 0.1~500nM
[11] = tested on: A549-P and A549-IRR cells; test: Cell growth of A549-P and A549-IRR cells; assay type: cell-based, human; conditions: colony formation 10 days, SRB 72h
[12] = tested on: Nu/Nu nude mice; test: In vivo toxicity: body weight, blood analysis, histopathology; conditions: for platelet reduction compared with ABT-737: 30mg/kg/d i.p. for 14 days
Procedure, shortened: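 Nu/Nu mice given test compound i.p. daily at various doses (dose-finding: 10–50 mg/kg/d up to 25 days, 6 mice/dose; xenograft mice: 30 mg/kg/d for 14 days). Body weight recorded every other day. Terminal cardiac-puncture blood (250 µL, EDTA) under anaesthesia analyzed for WBC, RBC, platelets, ALT, AST, BUN. Organs examined by H&E histology.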

[13] = tested on: H1299 cells; test: Colony formation assay in Bcl-XL shRNA H1299 cells; assay type: cell-based, human
[14] = tested on: Nu/Nu nude mice; test: Maximum tolerated dose
[15] = tested on: Cyt c release; test: Cytochrome c release from mitochondria in H1299 cells; assay type: cell-based, human
Procedure, shortened: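 Test compound given to H1299 cells at increasing concentrations (0.1–5µM) for 24 h. Subcellular fractionation separated mitochondrial and cytosolic fractions. Cytochrome c detected in the fractions by Western blot, with prohibitin as the mitochondrial marker.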

[16] = tested on: Bak; test: Bak oligomerization; assay type: cell-based, human; conditions: H1299 cells, BMH cross-linking
Procedure, shortened: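 H1299 cells exposed to increasing test compound concentrations (0.1–5µM) for 24 h. Mitochondria isolated by subcellular fractionation and taken up in PBS (pH7.2) conjugation buffer. BMH and EDTA added to cross-link Bak sulfhydryls, 1 h at room temperature, then DTT quench for 15 min at room temperature. Products resolved by SDS-PAGE and Western blotted with anti-Bak.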

[17] = tested on: Nu/Nu nude mice; conditions: mouse, in vivo, ip
[18] = target: Bcl-XL/Bak (Homo sapiens, UniProt Q07817); test: Co-immunoprecipitation of Bcl-XL/Bak in H1299 cells; assay type: cell-based; conditions: 0.1–5µM, 24 h
Procedure, shortened: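 H1299 cells treated 24 h with test compound at 0.1–5 µM. Lysates were immunoprecipitated with a Bcl-XL antibody (normal IgG as IP control), and co-precipitated Bak and Bcl-XL were detected by Western blot. Total-lysate Bcl-XL and Bak levels were also blotted.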

[19] = tested on: A549-P and A549-IRR xenografts; test: A549-P and A549-IRR lung cancer xenografts in mice; assay type: in vivo
[20] = target: Bcl-XL/Bax (Homo sapiens, UniProt Q07817); test: Bcl-XL/Bax complex disruption in cells; assay type: cell-based
Chain of Bcl-XL/Bax (Q07817 whole entry): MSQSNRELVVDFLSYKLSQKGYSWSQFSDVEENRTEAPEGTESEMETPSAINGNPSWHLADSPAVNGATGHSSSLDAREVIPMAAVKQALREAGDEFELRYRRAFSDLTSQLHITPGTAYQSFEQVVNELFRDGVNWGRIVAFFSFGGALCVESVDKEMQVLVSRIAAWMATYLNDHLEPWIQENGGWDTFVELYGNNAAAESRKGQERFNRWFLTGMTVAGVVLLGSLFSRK

Chain of Bcl2 (P10415 whole entry): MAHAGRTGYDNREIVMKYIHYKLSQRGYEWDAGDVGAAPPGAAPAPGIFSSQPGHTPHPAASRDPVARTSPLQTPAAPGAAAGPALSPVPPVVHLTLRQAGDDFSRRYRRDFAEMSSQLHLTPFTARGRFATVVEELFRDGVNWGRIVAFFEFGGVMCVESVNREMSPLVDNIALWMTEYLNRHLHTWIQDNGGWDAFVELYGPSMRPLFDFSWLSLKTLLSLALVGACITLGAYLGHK
Chain of Mcl-1 (Q07820 whole entry): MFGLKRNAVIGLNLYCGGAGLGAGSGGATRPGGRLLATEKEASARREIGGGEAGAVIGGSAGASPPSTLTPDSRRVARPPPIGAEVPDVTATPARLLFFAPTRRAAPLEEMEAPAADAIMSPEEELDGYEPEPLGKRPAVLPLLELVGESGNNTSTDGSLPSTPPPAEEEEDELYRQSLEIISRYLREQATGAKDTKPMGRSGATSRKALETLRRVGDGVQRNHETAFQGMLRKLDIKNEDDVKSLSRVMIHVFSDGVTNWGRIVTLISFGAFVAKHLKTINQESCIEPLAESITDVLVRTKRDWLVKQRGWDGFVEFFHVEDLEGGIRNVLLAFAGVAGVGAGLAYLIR
Chain of human Bcl-XL protein (Q07817 whole entry): as the sequence (Q07817 whole entry) above
Chain of Bcl-XL/Bak (Q07817 whole entry): as above

Compound `CN(C)CC[C@H](CSc1ccccc1)Nc1ccc(S(=O)(=O)NC(=O)c2ccc(N3CCN(Cc4ccccc4-c4ccc(Cl)cc4)CC3)cc2)cc1[N+](=O)[O-]` [ABT-737, reference compound] has an IC50 ([1]; Homo sapiens) of 19400 ± 1230 nM, an IC50 ([2]; Homo sapiens, NCI-H1299, 72 h) of 40500 ± 3560 nM and an IC50 ([3]; Homo sapiens, NCI-H157, 72 h) of 27600 ± 1490 nM.

With `CCOc1ccc2nc3cc(N=Nc4ccc(N)nc4N)ccc3c(N)c2c1` [BXI-61] the “cytotoxicity against lung cancer cells compared to normal human bronchial epithelial cells” value [4] was “relatively selective cytotoxicity”, the “binding affinity with Bfl-1/A1” value [5] was “very low binding affinities” and the IC50 ([1]; SRB assay) was 3170 ± 280 nM. For the same compound, the IC50 ([2]; H1299, 72 h, SRB assay) was 1790 ± 120 nM, the IC50 ([3]; H157, 72 h, SRB assay) was 5710 ± 490 nM and the “potency against lung cancer in vivo” value ([6]; 40mg/kg/d) was “high potency against lung cancer”. The “anti-tumor efficacy compared with ABT-737” value ([6]; H1299 xenografts) was “more potent efficacy against human lung cancer than ABT-737”, the “binding affinity with Bcl-w” value [7] was “very low binding affinities” and the Ki [8] was 14.8 ± 1.54 nM. The “binding affinity with Mcl-1” value [9] was “very low binding affinities”, the “binding affinity with Bcl2” value [10] was “very low binding affinities” and the “sensitivity of A549-P and A549-IRR cells” value [11] was “remained sensitive”. The “platelet reduction compared with ABT-737” value [12] was “less effect on platelet than ABT-737”, the normal tissue toxicities ([12]; 40mg/kg/d) was “without significant normal tissue toxicities except for a slight decrease in platelets” and the “sensitivity of H1299 cells after depletion of endogenous Bcl-XL” value [13] was “significantly reduced the sensitivity”.

With `CCOc1ccc(-c2nc3ccc(-c4nc5ccc(N6CCN(C)CC6)cc5[nH]4)cc3[nH]2)cc1` [BXI-72] the “cytotoxicity against lung cancer cells compared to normal human bronchial epithelial cells” value [4] was “relatively selective cytotoxicity”, the lethality ([14]; 50mg/kg/d i.p., six mice, within 10 days) was “uniformly lethal” and the death ([14]; 10 to 30mg/kg/d i.p., after 25 days of daily administration) was “no death recorded”. For the same compound, the “binding affinity with Bfl-1/A1” value [5] was “very low binding affinities”, the IC50 ([1]; SRB assay) was 680 ± 80 nM and the “Cyt c release from mitochondria” value [15] was “facilitate Cyt c release from mitochondria”. For the same compound, the Bak oligomerization [16] was “facilitated the formation of Bak dimers, trimers and multimers”, the IC50 ([2]; H1299, 72 h, SRB assay) was 490 ± 120 nM and the “maximum tolerated dose (MTD)” value [17] was 30~40 mg/kg/d. For the same compound, the Bcl-XL/Bak dissociation [18] was “dose-dependent Bcl-XL/Bak dissociation”, the “effect on tumors derived from A549-P and A549-IRR cells” value ([19]; 20mg/kg/d ×18) was “repressed tumors derived from both A549-P and A549-IRR cells” and the normal tissue toxicities ([19]; A549 xenograft mice, 20mg/kg/d) was “no significant normal tissue toxicities”. The IC50 ([3]; H157, 72 h, SRB assay) was 1870 ± 160 nM, the “anti-tumor efficacy compared with ABT-737” value ([6]; H1299 xenografts) was “more potent efficacy against human lung cancer than ABT-737” and the “effect on established lung cancer xenografts” value ([6]; H1299 xenografts, 10, 20 and 30mg/kg/d i.p. for 14 days) was “dose-dependent regression”. The “apoptosis in tumor tissues (active caspase 3 IHC)” value ([6]; H1299 xenografts, 10-30mg/kg/d i.p. 14 days) was “dose-dependent apoptosis”, the Bcl-XL/Bax complexes [20] was “disrupts Bcl-XL/Bax complexes” and the “binding affinity with Bcl-w” value [7] was “very low binding affinities”. For the same compound, the Ki [8] was 0.9 ± 0.15 nM, the “binding affinity with Mcl-1” value [9] was “very low binding affinities” and the “binding affinity with Bcl2” value [10] was “very low binding affinities”. For the same compound, the “sensitivity of A549-P and A549-IRR cells” value [11] was “remained sensitive”, the “platelet reduction compared with ABT-737” value [12] was “less effect on platelet than ABT-737” and the liver histology ([12]; 50mg) was “hepatocellular necrosis”. For the same compound, the “ALT, AST, BUN, WBC and RBC” value ([12]; 10–30mg/kg/d) was “no significant increases in ALT, AST and BUN or decreases in WBC and RBC”, the “histopathology of normal tissues” value ([12]; 10–30mg/kg/d) was “no evidence of normal tissue toxicities” and the body weight ([12]; 20–30mg/kg) was “well tolerated without weight loss”. The “ALT, AST and BUN” value ([12]; 40–50mg/kg/d for two weeks) was “increases in ALT, AST and BUN”, the platelets ([12]; increased doses of BXI-72, mice) was “dose-dependent reduction of platelets” and the “sensitivity of H1299 cells after depletion of endogenous Bcl-XL” value [13] was “significantly reduced the sensitivity”.
